High-throughput results from PubChem.
Hits are enriched below; roughly 4.3% of the tested compounds scored in any of these assays.
Yeast life ext: extends the lifespan of yeast | S. cerevisiae growth with nicotinamide, OD615; deaD strain in restrictive glucose medium | inhibition of the nicotinamide effect, % at 10 µM | 130,000 tested, 0.68% active | AID 775;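 active = inhibition above a set limit, placed 3 SD over the median of all compounds, cut at about 26% in these data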;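 note: 0% = nicotinamide-treated wells and 100% = cells grown without nicotinamide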
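Assay system: DeaD-strain S. cerevisiae. Medium: CSMM-D glucose medium, restrictive. Reagent: nicotinamide, 1.5 mM, co-present with compound. Compound: 10 µM single point, 0.25% DMSO. Schedule: culture preincubation 4 h, compound exposure 48 h, both 30 °C. Detection: absorbance at 615 nm.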
RAM network inh: inhibitors of the yeast RAM network | S. cerevisiae dse1pr::URA3 reporter, 5-FOA growth OD615, 2 d; analog-sensitive cbk1-as2 kinase mutant strain | inhibition, % at 50 µM | 190,000 tested, 1.8% active | AID 868;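 active = inhibition above a set limit, 3 SD over mean compound inhibition, cut at about 8.4% in these data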;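 note: 0% = DMSO-only wells with no growth and 100% = 10 µM 1-NA-PP1 full growth; inhibition rescues growth on 5-FOA so higher OD means more RAM inhibition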
WT yeast gro inh: growth inhibition of WT yeast, mitochondrial fusion screen; mitochondrial fusion phenotypic screen, WT strain; inhibition, % at 10 µM; 190,000 tested, 2.1% active; AID 1362; in the data active = inhibition above about 58%; tested in S. cerevisiae
BB579 growth dn: yeast BB579 growth reduction in restrictive medium; S. cerevisiae BB579 growth, OD615, 48 h; inhibition, % at 10 µM; 140,000 tested, 0.51% active; AID 804;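 active = inhibition above a set limit, 3 SD over the mean compound inhibition, cut at about 44% in these data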
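controls = amphotericin B 10 µg/mL, positive | assay system = DeaD yeast strain BB579 | schedule = 48 h compound exposure at 30 °C after 4 h preincubation | detection = OD615 turbidity measurement | medium = restrictive CSMM-D medium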
The depositor's hits bear a star; · = no result given.

SMILES	Yeast life ext	RAM network inh	WT yeast gro inh	BB579 growth dn
O=C(Cc1c(O)c2ccccc2[nH]c1=O)NCc1ccccc1F	-15.7	3.0	60.0*	-15.4
CCc1ccc(OCc2nnc(SCC(=O)N3CCN(c4ccccc4)CC3)o2)cc1	·	8.4*	-4.2	-35.2
COc1ccc(NC(=O)C2CC(=O)N(C(C)C)C2)cc1 (centres undefined)	-1.7	0.7	-10.8	-22.9
CCOC(=O)c1c(C)n(-c2ccc(C)cc2)c2ccc(OCC(O)CN3CCN(C)CC3)cc12 (centres undefined)	·	-1.0	92.3*	·
COc1ccc(-c2nc(C#N)c(N3CCC(C(N)=O)CC3)o2)cc1	-10.0	-0.6	-6.8	-50.6
Cc1nn(-c2ccccc2)c(N)c1N=Nc1ccc2ccccc2c1	-1.4	6.3	70.1*	-7.7
O=C(Cn1nc(Cl)nc1Cl)c1cc2ccccc2oc1=O	41.8*	-0.3	-6.4	-29.3
CN1CCN(C(N)=NC(=O)c2ccccc2)CC1	6.3	1.2	-16.9	-31.1
Cc1cnc(NC(=O)C2(c3ccccc3)CC2)s1	·	-0.8	1.3	·
Cc1ccc2nc(/C(C#N)=C\c3ccc(N4CCOCC4)o3)[nH]c2c1	·	-0.7	8.7	-29.0
O=C(c1ccc(C(F)(F)F)cc1)C1CCCN(C(=O)CCN2CCCO2)C1 (centres undefined)	·	0.8	-5.4	·
Cc1cc(O)c(/C=N/Nc2ccc(Cl)cc2)c(=O)o1	-28.1	2.5	8.1	96.7*
CN(C)S(=O)(=O)c1ccc(N2CCCC2)c(C(=O)Nc2nc(-c3ccc(F)c(F)c3)cs2)c1	2.6	5.9	-4.4	-8.1
O=C(Nc1ccc(Cl)cn1)C1C(c2ccccc2)C1(Cl)Cl (centres undefined)	·	-0.9	71.1*	·
CCCCc1ccc(NC(=S)NCc2cccc(OC)c2)cc1	·	1.7	65.9*	·
CCOC(=O)CN1C(c2ccc(O)cc2)Nc2ccc(Br)cc2C1c1ccccc1 (centres undefined)	-7.4	0.1	95.6*	-13.1
CC(C)(C)n1nnnc1C(c1cccnc1)N(Cc1ccccc1)Cc1cccs1 (centres undefined)	-2.9	1.0	81.4*	-89.2
COc1ccc(NC(=O)c2cncc(Br)c2)cc1S(N)(=O)=O	·	-0.5	-3.4	·
Cc1cccc(NC(=S)NC(C)(C)CC(C)(C)C)c1	·	-0.1	68.5*	·
CCn1ncc(Br)c1C(=O)Nc1ccc(C(=O)OC(C)C)cc1	-16.6	1.7	20.2	-36.3
CCCCn1c(N)c(C(=S)NC(=O)CC(C)(C)C)c(=O)n(C)c1=O	-3.4	0.4	68.2*	-6.3
N#Cc1nc(Cc2ccccc2)oc1N1CCN(c2cccc(Cl)c2)CC1	-4.9	11.3*	26.4	-33.7
CCOC(=O)C1(CCOc2ccccc2)CCN(Cc2ccc3nonc3c2)CC1	·	1.0	62.4*	·
Cc1ccc(NC(=O)c2cc(N3C(=O)C=CC3=O)ccc2N2CCOCC2)cc1Cl	-0.9	-1.7	65.8*	-31.5
Cc1ccc(C2(CCNCc3ccc(N(C)C)cc3)CCOC(C(C)C)C2)cc1 (centres undefined)	·	0.2	35.3	·
SMILES	Yeast life ext	RAM network inh	WT yeast gro inh	BB579 growth dn
Cc1ccccc1C(=O)NNC1=NCCC1	28.8*	3.8	-15.1	-22.2
O=S(=O)(Nc1ccc2oc(-c3ccccc3)nc2c1)c1ccccc1	-29.4	6.5	0.9	1.8
O=C(CC1C(=O)NCCN1CC1CCCCC1)NCCc1ccc(F)cc1 (centres undefined)	·	0.2	-1.2	·
C=CCn1c(C(C)NC(=O)c2cccc(C)c2)n[nH]c1=S (centres undefined)	·	-0.1	3.7	·
COc1cccc2cc(C(=O)N3CCc4ccccc43)c(=O)oc12	8.8	0.5	83.2*	-41.7
COc1ccccc1CNC(=O)/C=C/c1ccc(Br)o1	·	0.7	-9.4	·
CCOC(=O)c1ccc(N=C2SC(C(=O)NCCc3ccccc3)CC(=O)N2C)cc1 (centres undefined)	·	9.5*	2.4	·
CCOC(=O)C1=C(C)NC(C)=C(C(=O)OCC)C1/C=C/c1ccccc1	-0.9	2.5	18.4	-0.7
CCOc1ccc(NC(=O)c2ccccc2NS(=O)(=O)c2ccc(F)cc2)c([N+](=O)[O-])c1	10.2	10.1*	4.9	-41.9
O=[N+]([O-])c1ccc(Cl)cc1Sc1nc2ccccc2o1	·	0.6	-10.1	22.0
Cc1nn(C)cc1C(=O)Nc1cc(Oc2ccc(Cl)cc2)cc([N+](=O)[O-])c1	-8.1	3.0	7.2	-45.8
O=C(CCN1C(=O)/C(=C\c2cccs2)SC1=S)NC1=NCCS1	-1.4	3.5	75.6*	-29.2
CC1(C)Cc2cccc(OCC(=O)Nc3cc(C(F)(F)F)ccc3N3CCOCC3)c2O1	-7.3	2.4	9.8	-43.2
O=C(CCn1c(=S)oc2ccccc21)N1CCCCC1	·	2.2	-9.1	·
Cc1ccccc1NC(=S)NCCSc1ccc(Cl)cc1	·	1.3	79.7*	·
C/C(=C\C(=O)c1sccc1Cl)N(C)C	·	0.7	-7.3	·
S=C(NCc1ccccc1)Nc1ccc(Cl)cc1	·	0.3	25.5	·
O=[N+]([O-])c1ccc(Sc2nc3ccccc3o2)c([N+](=O)[O-])c1	-11.3	-1.2	75.2	98.9*
CCOC(=O)CSc1nc(C)c2cc(OC)ccc2n1	-19.6	3.4	1.8	-54.7
COC(=O)/C(=C/c1cn(C)c2ccccc12)[N+](=O)[O-]	74.1*	-1.4	-3.3	-61.1
CCOC(=O)C(C)c1nc2ccccc2[nH]c1=O (centres undefined)	-13.8	-1.6	72.8*	-58.0
O=[N+]([O-])c1ccccc1N/N=C/c1c[nH]c2ccccc12	-12.4	2.4	-1.3	0.2
O=C(c1ccc(Cl)cc1)c1c[nH]c(C(=O)C(Cl)(Cl)Cl)c1	-22.3	-0.3	82.5*	83.9*
CCCn1c(=O)n(C)c(=O)c2c(SCC(=O)NC34CC5CC(CC(C5)C3)C4)nc(CC(C)C)nc21	2.8	3.0	21.2	-6.5
Cc1ccc(Cl)cc1NC(=S)NCCCSC1CCCCC1	·	7.5	86.2*	·
SMILES	Yeast life ext	RAM network inh	WT yeast gro inh	BB579 growth dn
Fc1cccc(-c2cc3nc4c(c(NCc5ccco5)n3n2)CCCC4)c1	-11.4	-2.4	83.0*	-35.6
COc1ccc([N+](=O)[O-])cc1NC(=O)CSc1ccc2ccccc2c1	1.1	8.4*	18.4	-26.7
Cc1ccc(NC(=S)Nc2ccc3cn[nH]c3c2)c(C)c1	·	1.8	-4.4	·
NC(N)=N/N=C/c1ccc(OCc2ccccc2Cl)cc1	-28.9	2.9	62.0*	17.4
CCOC(=O)C1=C(C)NC(C)=C(C(=O)OCC)C1c1cccs1	-3.0	-1.6	2.3	-26.2
CCOC(=O)c1sc(NC(=O)CSc2nc(-c3ccco3)cc(C(F)(F)F)n2)c(C(=O)OC)c1C	2.5	3.2	11.6	-60.9
CC(=O)Nc1cccc(NC(=O)c2cc(-c3cccnc3)nc3ccc(Cl)cc23)c1	·	9.3*	-4.2	·
CCc1ccccc1NC(=S)NCCSc1ccc(Cl)cc1	·	10.5*	81.2*	·
Oc1cccc(C=NCc2ccccc2)c1O	-19.4	-1.7	16.1	98.1*
